According to ChEMBL document CHEMBL1142492 (J Med Chem, 2008):

Legend:
[1] = target: Mitogen-activated protein kinase kinase kinase 10 (Homo sapiens) (UniProt Q02779); experiment: Inhibition of MLK2 at 3 uM
[2] = target: Calcium/calmodulin-dependent protein kinase type IV (Homo sapiens) (UniProt Q16566); experiment: Inhibition of CAMK4 at 3 uM
[3] = target: Platelet-activating factor receptor (Homo sapiens) (UniProt P25105); experiment: Inhibition of human PAF at 3 uM
[4] = target: Dual specificity protein kinase CLK2 (Homo sapiens) (UniProt P49760); experiment: Inhibition of CLK2 at 3 uM
Chain of Dual specificity protein kinase CLK2 (Homo sapiens) (P49760 whole entry, looked up): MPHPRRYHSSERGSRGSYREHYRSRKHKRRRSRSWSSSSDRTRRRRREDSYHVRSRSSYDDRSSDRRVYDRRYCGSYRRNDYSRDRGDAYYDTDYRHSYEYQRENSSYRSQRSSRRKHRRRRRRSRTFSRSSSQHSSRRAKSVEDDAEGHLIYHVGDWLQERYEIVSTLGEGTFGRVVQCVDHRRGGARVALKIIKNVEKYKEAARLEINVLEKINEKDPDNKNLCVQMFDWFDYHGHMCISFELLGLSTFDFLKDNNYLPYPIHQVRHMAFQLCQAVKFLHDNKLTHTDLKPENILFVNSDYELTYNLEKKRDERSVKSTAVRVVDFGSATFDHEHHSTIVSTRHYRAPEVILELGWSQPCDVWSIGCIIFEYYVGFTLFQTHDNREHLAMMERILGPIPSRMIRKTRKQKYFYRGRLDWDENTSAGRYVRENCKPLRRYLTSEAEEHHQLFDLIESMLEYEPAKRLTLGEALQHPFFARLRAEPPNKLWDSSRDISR

[5] = target: Epidermal growth factor receptor (Homo sapiens) (UniProt P04626+P00533+Q15303+P21860); experiment: Inhibition of EGFR L747-E749del,A750P mutant at 3 uM; format: protein assay
[6] = target: Mitogen-activated protein kinase kinase kinase 5 (Homo sapiens) (UniProt Q99683); experiment: Inhibition of MAP3K5 at 3 uM
[7] = target: B1 bradykinin receptor (Homo sapiens) (UniProt P46663); experiment: Inhibition of human bradykinin B1 receptor at 3 uM
In short: (§1)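 Counter-screen binding/enzyme panel at single 3 μM, n=2; results as percent inhibition. Species per target as listed (rat NMDA, GABAA sites; human receptors, transporters; rabbit ACE).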

[8] = target: Bone morphogenetic protein receptor type-1A (Homo sapiens) (UniProt P36894); experiment: Inhibition of BMPR1A at 3 uM
Chain of Bone morphogenetic protein receptor type-1A (Homo sapiens) (P36894 whole entry): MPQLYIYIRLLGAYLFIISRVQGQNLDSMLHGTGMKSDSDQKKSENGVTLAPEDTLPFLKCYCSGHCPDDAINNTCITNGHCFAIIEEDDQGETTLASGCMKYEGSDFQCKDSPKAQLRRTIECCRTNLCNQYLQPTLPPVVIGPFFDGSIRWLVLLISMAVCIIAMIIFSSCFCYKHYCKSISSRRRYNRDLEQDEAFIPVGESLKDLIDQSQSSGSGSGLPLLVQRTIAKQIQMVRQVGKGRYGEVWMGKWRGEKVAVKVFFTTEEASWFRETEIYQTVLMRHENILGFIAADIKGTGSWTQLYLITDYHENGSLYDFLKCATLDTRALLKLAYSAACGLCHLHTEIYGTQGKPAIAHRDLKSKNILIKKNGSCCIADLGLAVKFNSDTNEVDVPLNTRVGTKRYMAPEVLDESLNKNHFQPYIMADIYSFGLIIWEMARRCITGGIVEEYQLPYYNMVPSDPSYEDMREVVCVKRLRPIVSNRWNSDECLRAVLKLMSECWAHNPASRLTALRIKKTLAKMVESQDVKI

[9] = target: Inhibitor of nuclear factor kappa-B kinase subunit epsilon (Homo sapiens) (UniProt Q14164); experiment: Inhibition of IKK-epsilon at 3 uM
[10] = target: Neuropeptide Y receptor type 1 (Homo sapiens) (UniProt P25929); experiment: Inhibition of human neuropeptide Y Y1 receptor at 3 uM; in short: as §1
[11] = target: Dual specificity mitogen-activated protein kinase kinase 1 (Homo sapiens) (UniProt Q02750); experiment: Inhibition of MEK1 at 3 uM
[12] = target: Receptor tyrosine-protein kinase erbB-4 (Homo sapiens) (UniProt Q15303); experiment: Inhibition of ERBB4 at 3 uM
In short: (§2)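 Single-concentration kinase panel scoring: each value is the percentage of enzyme activity remaining relative to a DMSO-only control. An activity statistically indistinct from DMSO control was scored "no hit".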

[13] = target: Acetylcholine receptor subunit alpha (Homo sapiens) (UniProt P02708); experiment: Displacement of bungarotoxin from human nAChR alpha1 receptor at 3 uM
Chain of Acetylcholine receptor subunit alpha (Homo sapiens) (P02708 whole entry): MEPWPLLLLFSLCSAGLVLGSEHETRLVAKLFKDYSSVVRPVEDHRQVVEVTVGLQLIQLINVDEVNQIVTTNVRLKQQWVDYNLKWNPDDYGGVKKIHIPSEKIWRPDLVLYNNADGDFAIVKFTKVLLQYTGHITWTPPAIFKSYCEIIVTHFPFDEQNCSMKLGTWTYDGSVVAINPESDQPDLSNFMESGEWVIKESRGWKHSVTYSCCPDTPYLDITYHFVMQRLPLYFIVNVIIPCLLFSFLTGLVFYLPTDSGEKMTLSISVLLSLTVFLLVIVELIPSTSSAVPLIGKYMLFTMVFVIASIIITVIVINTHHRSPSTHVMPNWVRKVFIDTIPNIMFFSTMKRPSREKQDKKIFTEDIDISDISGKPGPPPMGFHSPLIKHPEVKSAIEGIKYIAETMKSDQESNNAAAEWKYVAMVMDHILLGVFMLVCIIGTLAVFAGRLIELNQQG
In short: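 Counter-screen of human nicotinic α1 receptor binding, assayed by bungarotoxin displacement.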

[14] = target: Serine/threonine-protein kinase TNNI3K (Homo sapiens) (UniProt Q59H18); experiment: Inhibition of TNNI3K at 3 uM
Chain of Serine/threonine-protein kinase TNNI3K (Homo sapiens) (Q59H18 whole entry): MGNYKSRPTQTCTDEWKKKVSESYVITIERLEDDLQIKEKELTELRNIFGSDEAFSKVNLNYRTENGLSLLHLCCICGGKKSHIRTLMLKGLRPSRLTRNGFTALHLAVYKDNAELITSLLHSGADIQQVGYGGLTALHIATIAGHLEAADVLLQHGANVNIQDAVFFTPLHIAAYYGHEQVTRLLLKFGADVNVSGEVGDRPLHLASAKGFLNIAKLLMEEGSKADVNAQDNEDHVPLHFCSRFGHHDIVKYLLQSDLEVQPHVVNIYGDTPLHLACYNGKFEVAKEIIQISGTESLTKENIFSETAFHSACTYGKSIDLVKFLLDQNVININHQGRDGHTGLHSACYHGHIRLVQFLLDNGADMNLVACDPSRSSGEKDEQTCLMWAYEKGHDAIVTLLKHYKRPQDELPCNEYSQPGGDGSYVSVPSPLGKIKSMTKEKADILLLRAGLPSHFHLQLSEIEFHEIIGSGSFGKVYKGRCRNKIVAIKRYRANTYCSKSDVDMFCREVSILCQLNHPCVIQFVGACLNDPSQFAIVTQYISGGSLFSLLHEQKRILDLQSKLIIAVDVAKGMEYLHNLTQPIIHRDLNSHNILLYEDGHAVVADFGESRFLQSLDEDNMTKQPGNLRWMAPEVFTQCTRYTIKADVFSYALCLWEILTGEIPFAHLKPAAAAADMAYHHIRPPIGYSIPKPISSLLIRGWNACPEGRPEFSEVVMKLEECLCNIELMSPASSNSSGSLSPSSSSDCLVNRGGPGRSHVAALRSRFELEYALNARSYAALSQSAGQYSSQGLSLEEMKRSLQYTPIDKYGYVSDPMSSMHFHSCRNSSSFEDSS

[15] = target: Angiotensin-converting enzyme (Oryctolagus cuniculus) (UniProt P12822); experiment: Inhibition of rabbit ACE at 3 uM; in short: as §1
[16] = target: Serine/threonine-protein kinase N1 (Homo sapiens) (UniProt Q16512); experiment: Inhibition of PKN1 at 3 uM
[17] = target: Ephrin type-B receptor 2 (Homo sapiens) (UniProt P29323); experiment: Inhibition of EPHB2 at 3 uM; in short: as §2
[18] = target: NUAK family SNF1-like kinase 2 (Homo sapiens) (UniProt Q9H093); experiment: Inhibition of SNARK at 3 uM
[19] = target: Serine/threonine-protein kinase BRSK2 (Homo sapiens) (UniProt Q8IWQ3); experiment: Inhibition of BRSK2 at 3 uM
[20] = tested on: Tyrosine-protein kinase ABL1 (Homo sapiens), P00519 [Y253F]; experiment: Inhibition of ABL1 Y253F mutant at 3 uM
[21] = target: High affinity nerve growth factor receptor (Homo sapiens) (UniProt P04629); experiment: Inhibition of TRKA at 3 uM
[22] = target: Histamine H2 receptor (Homo sapiens) (UniProt P25021); experiment: Inhibition of human histamine H2 receptor at 3 uM; in short: as §1
Chain of Histamine H2 receptor (Homo sapiens) (P25021 whole entry): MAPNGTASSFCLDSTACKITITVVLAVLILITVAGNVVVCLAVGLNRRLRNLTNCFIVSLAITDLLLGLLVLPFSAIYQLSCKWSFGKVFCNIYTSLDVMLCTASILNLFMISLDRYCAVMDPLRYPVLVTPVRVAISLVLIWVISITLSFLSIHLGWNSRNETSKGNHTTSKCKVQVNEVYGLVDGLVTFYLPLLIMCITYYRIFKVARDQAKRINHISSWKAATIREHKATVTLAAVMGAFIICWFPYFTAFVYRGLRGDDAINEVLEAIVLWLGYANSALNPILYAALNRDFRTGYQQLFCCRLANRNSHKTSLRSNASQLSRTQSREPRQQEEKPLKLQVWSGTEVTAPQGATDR

[23] = target: Mast/stem cell growth factor receptor Kit (Homo sapiens) (UniProt P10721); experiment: Inhibition of KIT at 3 uM
[24] = target: Type-2 angiotensin II receptor (Homo sapiens) (UniProt P50052); experiment: Inhibition of human AT2 receptor at 3 uM; in short: as §1
[25] = target: Adenosine receptor A1 (Homo sapiens) (UniProt P30542); experiment: Inhibition of human adenosine A1 receptor at 3 uM; in short: as §1
[26] = target: Casein kinase II subunit alpha' (Homo sapiens) (UniProt P19784); experiment: Inhibition of CSNK2A2 at 3 uM
[27] = target: Tyrosine-protein kinase TXK (Homo sapiens) (UniProt P42681); experiment: Inhibition of TXK at 3 uM
[28] = target: Cysteinyl leukotriene receptor 1 (Homo sapiens) (UniProt Q9Y271); experiment: Inhibition of human CysLT1 receptor at 3 uM
[29] = target: Maternal embryonic leucine zipper kinase (Homo sapiens) (UniProt Q14680); experiment: Inhibition of MELK at 3 uM
[30] = Clearance in Sprague-Dawley rat at 1 mg/kg, iv; conditions: in vivo
Rattus norvegicus [31] = species on record: Rattus norvegicus; conditions: 3 uM
[32] = target: Serine/threonine-protein kinase tousled-like 1 (Homo sapiens) (UniProt Q9UKI8); experiment: Inhibition of TLK1 at 3 uM
[33] = target: D(2) dopamine receptor (Homo sapiens) (UniProt P14416); experiment: Inhibition of human dopamine D2S receptor at 3 uM; in short: as §1
[34] = target: Angiopoietin-1 receptor (Homo sapiens) (UniProt Q02763); experiment: Inhibition of TIE2 at 3 uM
Chain of Angiopoietin-1 receptor (Homo sapiens) (Q02763 whole entry): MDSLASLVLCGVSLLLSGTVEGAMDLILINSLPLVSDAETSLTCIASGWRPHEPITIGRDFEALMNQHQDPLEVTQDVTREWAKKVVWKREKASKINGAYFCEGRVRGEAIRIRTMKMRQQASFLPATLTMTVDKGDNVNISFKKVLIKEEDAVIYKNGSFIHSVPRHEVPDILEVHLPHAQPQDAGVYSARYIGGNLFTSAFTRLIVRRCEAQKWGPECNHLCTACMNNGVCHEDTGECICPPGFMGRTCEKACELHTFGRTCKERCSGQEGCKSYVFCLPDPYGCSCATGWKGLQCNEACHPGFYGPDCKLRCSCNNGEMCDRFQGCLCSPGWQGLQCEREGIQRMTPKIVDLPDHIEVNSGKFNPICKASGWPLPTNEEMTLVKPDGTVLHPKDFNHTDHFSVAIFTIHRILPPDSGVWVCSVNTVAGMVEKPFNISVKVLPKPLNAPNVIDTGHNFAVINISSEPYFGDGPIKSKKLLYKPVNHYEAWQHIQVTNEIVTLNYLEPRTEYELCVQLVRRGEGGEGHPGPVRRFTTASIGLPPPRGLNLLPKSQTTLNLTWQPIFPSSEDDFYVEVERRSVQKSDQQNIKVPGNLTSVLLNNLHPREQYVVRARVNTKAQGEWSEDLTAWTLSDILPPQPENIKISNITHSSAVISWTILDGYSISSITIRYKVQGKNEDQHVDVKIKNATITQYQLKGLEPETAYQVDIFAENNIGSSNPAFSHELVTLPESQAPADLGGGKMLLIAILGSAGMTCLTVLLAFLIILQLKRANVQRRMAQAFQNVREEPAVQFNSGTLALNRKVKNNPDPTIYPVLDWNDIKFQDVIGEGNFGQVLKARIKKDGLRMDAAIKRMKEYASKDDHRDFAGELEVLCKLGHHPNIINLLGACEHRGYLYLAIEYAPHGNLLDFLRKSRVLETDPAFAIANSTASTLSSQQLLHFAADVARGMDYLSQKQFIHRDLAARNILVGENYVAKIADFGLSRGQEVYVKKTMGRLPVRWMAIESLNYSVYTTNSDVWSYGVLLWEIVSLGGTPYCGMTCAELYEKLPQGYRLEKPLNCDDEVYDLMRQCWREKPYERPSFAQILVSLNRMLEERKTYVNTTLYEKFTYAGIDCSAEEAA

[35] = target: Serine/threonine-protein kinase PLK1 (Homo sapiens) (UniProt P53350); experiment: Inhibition of PLK1 at 3 uM
Rattus norvegicus [36] = species on record: Rattus norvegicus; conditions: 3 uM; remark: listed apart in the source
[37] = target: Myosin light chain kinase, smooth muscle (Homo sapiens) (UniProt Q15746); experiment: Inhibition of MLCK at 3 uM
[38] = target: Vascular endothelial growth factor receptor 1 (Homo sapiens) (UniProt P17948); experiment: Inhibition of FLT1 at 3 uM; in short: as §2
[39] = target: Serine/threonine-protein kinase 26 (Homo sapiens) (UniProt Q9P289); experiment: Inhibition of MST4 at 3 uM
[40] = target: Misshapen-like kinase 1 (Homo sapiens) (UniProt Q8N4C8); experiment: Inhibition of MINK at 3 uM
[41] = target: MAP/microtubule affinity-regulating kinase 4 (Homo sapiens) (UniProt Q96L34); experiment: Inhibition of MARK4 at 3 uM
[42] = target: Ankyrin repeat and protein kinase domain-containing protein 1 (Homo sapiens) (UniProt Q8NFD2); experiment: Inhibition of ANKK1 at 3 uM
[43] = target: Serine/threonine-protein kinase D3 (Homo sapiens) (UniProt O94806); experiment: Inhibition of PRKD3 at 3 uM
[44] = target: Tyrosine-protein kinase receptor UFO (Homo sapiens) (UniProt P30530); experiment: Inhibition of AXL at 3 uM
Chain of Tyrosine-protein kinase receptor UFO (Homo sapiens) (P30530 whole entry): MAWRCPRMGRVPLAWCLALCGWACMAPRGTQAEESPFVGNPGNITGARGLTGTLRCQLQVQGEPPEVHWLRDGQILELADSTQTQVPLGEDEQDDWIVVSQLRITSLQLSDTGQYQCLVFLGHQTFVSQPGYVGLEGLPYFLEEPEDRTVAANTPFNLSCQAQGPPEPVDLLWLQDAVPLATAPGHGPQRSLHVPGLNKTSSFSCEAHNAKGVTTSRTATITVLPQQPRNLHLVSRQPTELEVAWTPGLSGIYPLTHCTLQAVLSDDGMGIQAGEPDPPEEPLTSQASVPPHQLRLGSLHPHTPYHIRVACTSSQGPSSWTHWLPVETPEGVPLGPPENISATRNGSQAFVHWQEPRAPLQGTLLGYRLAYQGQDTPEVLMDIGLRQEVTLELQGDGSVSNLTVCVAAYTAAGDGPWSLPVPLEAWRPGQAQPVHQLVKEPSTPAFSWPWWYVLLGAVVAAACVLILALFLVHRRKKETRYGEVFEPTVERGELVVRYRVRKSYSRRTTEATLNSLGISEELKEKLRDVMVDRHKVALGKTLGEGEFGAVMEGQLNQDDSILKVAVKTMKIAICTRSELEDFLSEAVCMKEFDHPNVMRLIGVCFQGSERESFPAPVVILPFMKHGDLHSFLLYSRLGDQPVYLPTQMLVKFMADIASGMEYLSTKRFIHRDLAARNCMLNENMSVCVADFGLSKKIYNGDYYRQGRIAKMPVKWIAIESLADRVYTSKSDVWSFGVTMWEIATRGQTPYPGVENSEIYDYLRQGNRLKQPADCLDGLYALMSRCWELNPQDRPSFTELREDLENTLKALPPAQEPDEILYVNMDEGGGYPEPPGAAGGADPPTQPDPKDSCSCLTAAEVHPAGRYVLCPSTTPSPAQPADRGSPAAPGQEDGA

[45] = target: Leukocyte tyrosine kinase receptor (Homo sapiens) (UniProt P29376); experiment: Inhibition of LTK at 3 uM

Chain of Platelet-activating factor receptor (Homo sapiens) (P25105 whole entry, looked up): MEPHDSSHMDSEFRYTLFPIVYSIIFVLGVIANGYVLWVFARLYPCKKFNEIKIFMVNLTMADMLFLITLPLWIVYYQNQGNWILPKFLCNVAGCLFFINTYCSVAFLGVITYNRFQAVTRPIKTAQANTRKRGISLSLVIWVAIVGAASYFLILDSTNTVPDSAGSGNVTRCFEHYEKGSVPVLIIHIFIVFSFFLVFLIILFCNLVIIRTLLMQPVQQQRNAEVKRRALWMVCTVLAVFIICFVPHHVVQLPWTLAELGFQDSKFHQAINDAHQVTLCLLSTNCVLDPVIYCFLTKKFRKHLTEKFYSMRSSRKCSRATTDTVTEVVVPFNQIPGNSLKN

For `CN(C)CCOc1cc(-c2cn[nH]c2)ccc1NC(=O)C1COc2ccccc2O1` (stereo not given) [SR-3677], the inhibition [1] was < 10%, the inhibition [2] was < 10% and the inhibition [3] was -4%. The inhibition [4] was 70%, the inhibition [5] was < 10% and the inhibition [6] was < 10%. The inhibition [7] was -3%, the inhibition [8] was < 10% and the inhibition [9] was < 10%. For the same compound, the inhibition [10] was -8%, the inhibition [11] was < 10% and the inhibition [12] was < 10%. The inhibition [13] was 7%, the inhibition [14] was < 10% and the inhibition [15] was 1%. For the same compound, the inhibition [16] was < 10%, the inhibition [17] was < 10% and the inhibition [18] was < 10%. For the same compound, the inhibition [19] was < 10%, the inhibition [20] was < 10% and the inhibition [21] was < 10%. For the same compound, the inhibition [22] was 1%, the inhibition [23] was < 10% and the inhibition [24] was -1%. The inhibition [25] was -4%, the inhibition [26] was < 10% and the inhibition [27] was < 10%. The inhibition [28] was 0%, the inhibition [29] was < 10% and the clearance [30] was 61 mL/min/kg. For the same compound, the inhibition (Rattus norvegicus [31]) was -4%, the inhibition [32] was < 10% and the inhibition [33] was 6%. The inhibition [34] was < 10%, the inhibition [35] was < 10% and the inhibition (Rattus norvegicus [36]) was 22%. The inhibition [37] was < 10%, the inhibition [38] was < 10% and the inhibition [39] was < 10%. The inhibition [40] was < 10%, the inhibition [41] was < 10% and the inhibition [42] was < 10%. The inhibition [43] was < 10%, the inhibition [44] was < 10% and the inhibition [45] was < 10%.
